ChEMBL document CHEMBL3600309, “Structure activity relationship study of burkholdine analogues toward simple antifungal agents” (2015)
In brackets after ≈: the same amount, converted by molar mass. Activity calls are given as the source filed them. The calls are words filed in the database; no cut-off is given here.

Assays:
Assay type in all cases: functional
[1] = Antifungal activity against Candida viswanathii NBRC10321 at 400 ug/ml after 24 hrs by twofold serial dilution method
Summary of the method: (§1)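 Compounds were first screened at a single concentration of 400 against each fungus. MIC values were then determined only for selected compounds.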

Aspergillus oryzae = test: Antifungal activity against Aspergillus oryzae 1-Murasaki-1 after 24 hrs by twofold serial dilution method; settings: 1-Murasaki-1, 24 h; summary of the method: as §1
Saccharomyces cerevisiae = test: Antifungal activity against Saccharomyces cerevisiae X2180-1A after 24 hrs by twofold serial dilution method; summary of the method: as §1

MIC (Aspergillus oryzae) [µg/mL] | MIC (Saccharomyces cerevisiae) [µg/mL] | SMILES | Activity [1]
 |  | CCCCCCCCCCCCNC(=O)[C@H]1CC(=O)N[C@H](CO)C(=O)N[C@H](Cc2ccc(O)cc2)C(=O)N[C@H](CC(N)=O)C(=O)NCC(=O)N[C@@H](CC(N)=O)C(=O)N[C@H](CO)C(=O)N[C@@H](CC(N)=O)C(=O)N1 | inactive
 |  | CCCCCCCCCCCCNC(=O)[C@@H]1CC(=O)N[C@H](CO)C(=O)N[C@H](Cc2ccc(O)cc2)C(=O)N[C@H](CC(N)=O)C(=O)NCC(=O)N[C@H](CC(N)=O)C(=O)N[C@H](CO)C(=O)N[C@@H](CC(N)=O)C(=O)N1 | inactive
200 (≈ 196 µM) | > 400 | CCCCCCCCCCCCNC(=O)[C@@H]1CC(=O)N[C@H](CO)C(=O)N[C@H](Cc2ccc(O)cc2)C(=O)N[C@H](CC(N)=O)C(=O)NCC(=O)N[C@H](CC(N)=O)C(=O)N[C@H](CO)C(=O)N[C@H](CC(N)=O)C(=O)N1 | inactive
 |  | CCCCCCCCCCCCCCCCNC(=O)[C@@H]1CC(=O)N[C@H](CO)C(=O)N[C@H](Cc2ccc(O)cc2)C(=O)N[C@H](CC(N)=O)C(=O)NCC(=O)N[C@@H](CC(N)=O)C(=O)N[C@@H](CO)C(=O)N[C@@H](CC(N)=O)C(=O)N1 | inactive
 |  | CCCCCCCCCCCCNC(=O)[C@H](CC(=O)N[C@H](CO)C(=O)N[C@H](Cc1ccc(O)cc1)C(=O)O)NC(=O)[C@H](CC(N)=O)NC(=O)[C@H](CO)NC(=O)[C@H](CC(N)=O)NC(=O)CNC(=O)[C@H](N)CC(N)=O | inactive
 |  | CCCCCCCCNC(=O)[C@H]1CC(=O)N[C@H](CO)C(=O)N[C@H](Cc2ccc(O)cc2)C(=O)N[C@H](CC(N)=O)C(=O)NCC(=O)N[C@@H](CC(N)=O)C(=O)N[C@@H](CO)C(=O)N[C@@H](CC(N)=O)C(=O)N1 | inactive
 |  | CCCCCCCCCCCCNC(=O)[C@H](CC(=O)N[C@H](CO)C(=O)N[C@H](Cc1ccc(O)cc1)C(=O)N[C@H](CC(N)=O)C(=O)NCC(=O)N[C@@H](CC(N)=O)C(=O)N[C@@H](CO)C(=O)O)NC(=O)[C@@H](N)CC(N)=O | inactive
 |  | CCCCCCCCCCCCNC(=O)[C@@H]1CC(=O)N[C@H](CO)C(=O)N[C@H](Cc2ccc(O)cc2)C(=O)N[C@H](CC(N)=O)C(=O)NCC(=O)N[C@H](CC(N)=O)C(=O)N[C@@H](CO)C(=O)N[C@@H](CC(N)=O)C(=O)N1 | inactive
50 (≈ 49.1 µM) | 25 (≈ 24.5 µM) | CCCCCCCCCCCCNC(=O)[C@@H]1CC(=O)N[C@H](CO)C(=O)N[C@H](Cc2ccc(O)cc2)C(=O)N[C@H](CC(N)=O)C(=O)NCC(=O)N[C@@H](CC(N)=O)C(=O)N[C@@H](CO)C(=O)N[C@@H](CC(N)=O)C(=O)N1 | inactive
200 (≈ 196 µM) | > 400 | CCCCCCCCCCCCNC(=O)[C@H]1CC(=O)N[C@H](CO)C(=O)N[C@H](Cc2ccc(O)cc2)C(=O)N[C@H](CC(N)=O)C(=O)NCC(=O)N[C@@H](CC(N)=O)C(=O)N[C@@H](CO)C(=O)N[C@H](CC(N)=O)C(=O)N1 | inactive
200 (≈ 196 µM) | 400 (≈ 392 µM) | CCCCCCCCCCCCNC(=O)[C@H]1CC(=O)N[C@H](CO)C(=O)N[C@H](Cc2ccc(O)cc2)C(=O)N[C@H](CC(N)=O)C(=O)NCC(=O)N[C@@H](CC(N)=O)C(=O)N[C@H](CO)C(=O)N[C@H](CC(N)=O)C(=O)N1 | inactive
 |  | CCCCCCCCCCCCNC(=O)[C@@H]1CC(=O)N[C@H](CO)C(=O)N[C@H](Cc2ccc(O)cc2)C(=O)N[C@H](CC(N)=O)C(=O)NCC(=O)N[C@H](CC(N)=O)C(=O)N[C@@H](CO)C(=O)N[C@H](CC(N)=O)C(=O)N1 | inactive
 |  | CCCCCCCCCCCCNC(=O)[C@@H]1CC(=O)N[C@H](CO)C(=O)N[C@H](Cc2ccc(O)cc2)C(=O)N[C@H](CC(N)=O)C(=O)NCC(=O)N[C@@H](CC(N)=O)C(=O)N[C@@H](CO)C(=O)N[C@H](CC(N)=O)C(=O)N1 | inactive
 |  | CCCCCCCCCCCCNC(=O)[C@H](CC(=O)N[C@H](CO)C(=O)O)NC(=O)[C@H](CC(N)=O)NC(=O)[C@H](CO)NC(=O)[C@H](CC(N)=O)NC(=O)CNC(=O)[C@@H](CC(N)=O)NC(=O)[C@H](N)Cc1ccc(O)cc1 | inactive
 |  | CCCCCCCCCCCCNC(=O)[C@H](CC(=O)N[C@H](CO)C(=O)N[C@H](Cc1ccc(O)cc1)C(=O)N[C@H](CC(N)=O)C(=O)NCC(=O)O)NC(=O)[C@H](CC(N)=O)NC(=O)[C@H](CO)NC(=O)[C@@H](N)CC(N)=O | inactive
200 (≈ 196 µM) | 100 (≈ 98.1 µM) | CCCCCCCCCCCCNC(=O)[C@H]1CC(=O)N[C@H](CO)C(=O)N[C@H](Cc2ccc(O)cc2)C(=O)N[C@H](CC(N)=O)C(=O)NCC(=O)N[C@H](CC(N)=O)C(=O)N[C@H](CO)C(=O)N[C@@H](CC(N)=O)C(=O)N1 | inactive
200 (≈ 196 µM) | 100 (≈ 98.1 µM) | CCCCCCCCCCCCNC(=O)[C@H]1CC(=O)N[C@H](CO)C(=O)N[C@H](Cc2ccc(O)cc2)C(=O)N[C@H](CC(N)=O)C(=O)NCC(=O)N[C@H](CC(N)=O)C(=O)N[C@H](CO)C(=O)N[C@H](CC(N)=O)C(=O)N1 | inactive
 |  | CCCCCCCCNC(=O)[C@@H]1CC(=O)N[C@H](CO)C(=O)N[C@H](Cc2ccc(O)cc2)C(=O)N[C@H](CC(N)=O)C(=O)NCC(=O)N[C@@H](CC(N)=O)C(=O)N[C@@H](CO)C(=O)N[C@@H](CC(N)=O)C(=O)N1 | inactive
200 (≈ 196 µM) | 400 (≈ 392 µM) | CCCCCCCCCCCCNC(=O)[C@H]1CC(=O)N[C@H](CO)C(=O)N[C@H](Cc2ccc(O)cc2)C(=O)N[C@H](CC(N)=O)C(=O)NCC(=O)N[C@H](CC(N)=O)C(=O)N[C@@H](CO)C(=O)N[C@H](CC(N)=O)C(=O)N1 | inactive
 |  | CCCCCCCCCCCCCCCCNC(=O)[C@H]1CC(=O)N[C@H](CO)C(=O)N[C@H](Cc2ccc(O)cc2)C(=O)N[C@H](CC(N)=O)C(=O)NCC(=O)N[C@@H](CC(N)=O)C(=O)N[C@@H](CO)C(=O)N[C@@H](CC(N)=O)C(=O)N1 | inactive
 |  | CCCCCCCCCCCCNC(=O)[C@@H]1CC(=O)N[C@H](CO)C(=O)N[C@H](Cc2ccc(O)cc2)C(=O)N[C@H](CC(N)=O)C(=O)NCC(=O)N[C@@H](CC(N)=O)C(=O)N[C@H](CO)C(=O)N[C@@H](CC(N)=O)C(=O)N1 | inactive
 |  | CCCCCCCCCCCCNC(=O)[C@H](CC(=O)N[C@H](CO)C(=O)N[C@H](Cc1ccc(O)cc1)C(=O)N[C@H](CC(N)=O)C(=O)NCC(=O)N[C@@H](CC(N)=O)C(=O)O)NC(=O)[C@H](CC(N)=O)NC(=O)[C@@H](N)CO | inactive
 |  | CCCCCCCCCCCCNC(=O)[C@H]1CC(=O)N[C@H](CO)C(=O)N[C@H](Cc2ccc(O)cc2)C(=O)N[C@H](CC(N)=O)C(=O)NCC(=O)N[C@H](CC(N)=O)C(=O)N[C@@H](CO)C(=O)N[C@@H](CC(N)=O)C(=O)N1 | inactive
50 (≈ 49.1 µM) | 50 (≈ 49.1 µM) | CCCCCCCCCCCCNC(=O)[C@H]1CC(=O)N[C@H](CO)C(=O)N[C@H](Cc2ccc(O)cc2)C(=O)N[C@H](CC(N)=O)C(=O)NCC(=O)N[C@@H](CC(N)=O)C(=O)N[C@@H](CO)C(=O)N[C@@H](CC(N)=O)C(=O)N1 | inactive
 |  | CCCCCCCCCCCCNC(=O)[C@@H]1CC(=O)N[C@H](CO)C(=O)N[C@H](Cc2ccc(O)cc2)C(=O)N[C@H](CC(N)=O)C(=O)NCC(=O)N[C@@H](CC(N)=O)C(=O)N[C@H](CO)C(=O)N[C@H](CC(N)=O)C(=O)N1 | inactive
 |  | CCCCCCCCCCCCNC(=O)[C@H](CC(=O)N[C@H](CO)C(=O)N[C@H](Cc1ccc(O)cc1)C(=O)N[C@H](CC(N)=O)C(=O)O)NC(=O)[C@H](CC(N)=O)NC(=O)[C@H](CO)NC(=O)[C@H](CC(N)=O)NC(=O)CN | inactive
 | 1 (≈ 1.08 µM) | C[C@@H]1[C@H](O)[C@@H](C)/C=C/C=C/C=C/C=C/C=C/C=C/C=C/[C@H](O[C@@H]2O[C@H](C)[C@@H](O)[C@H](N)[C@@H]2O)C[C@@H]2O[C@](O)(C[C@@H](O)C[C@@H](O)[C@H](O)CC[C@@H](O)C[C@@H](O)CC(=O)O[C@H]1C)C[C@H](O)[C@H]2C(=O)O [AMPHOTERICIN B] | 
